Assay results as given in ChEMBL document CHEMBL1641511, “Microwave-assisted synthesis of quinoline, isoquinoline, quinoxaline and quinazoline derivatives as CB2 receptor agonists” (Bioorg Med Chem, 2011).
Calls of active or inactive are those of the source. No rule for the calls is given here.

Key:
[1] = molecular target: Cannabinoid receptor 2 (Homo sapiens) (UniProt P34972); assay: Agonist activity at human recombinant cannabinoid CB2 receptor expressed in CHO cells at 10 uM by [35S]GTPgammaS binding assay; format: functional, cell-based
Chain of Cannabinoid receptor 2 (Homo sapiens) (P34972 whole entry): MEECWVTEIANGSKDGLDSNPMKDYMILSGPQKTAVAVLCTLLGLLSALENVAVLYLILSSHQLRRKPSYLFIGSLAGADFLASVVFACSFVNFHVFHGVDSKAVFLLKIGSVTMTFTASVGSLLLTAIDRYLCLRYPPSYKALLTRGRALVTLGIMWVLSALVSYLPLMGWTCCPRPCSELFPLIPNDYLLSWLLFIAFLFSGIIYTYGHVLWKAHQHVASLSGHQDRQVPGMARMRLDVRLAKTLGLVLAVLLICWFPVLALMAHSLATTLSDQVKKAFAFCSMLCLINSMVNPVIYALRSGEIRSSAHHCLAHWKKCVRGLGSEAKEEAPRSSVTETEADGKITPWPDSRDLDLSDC
Procedure, shortened: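 Single-point screen for G-protein activation at hCB2 with [35S]GTPγS binding, ligand at 10 µM. Response given relative to the 10 nM HU-210 agonist response, in percent. Mean SEM of at least three experiments, each done in duplicate.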

[2] = molecular target: Cannabinoid receptor 1 (Rattus norvegicus) (UniProt P20272); assay: Antagonist activity at rat cannabinoid CB1 receptor in Wistar rat cerebellar membranes at 10 uM by [35S]GTPgammaS binding assay; format: functional, cell membranes; settings: Cerebellum, Membrane
Chain of Cannabinoid receptor 1 (Rattus norvegicus) (P20272 whole entry): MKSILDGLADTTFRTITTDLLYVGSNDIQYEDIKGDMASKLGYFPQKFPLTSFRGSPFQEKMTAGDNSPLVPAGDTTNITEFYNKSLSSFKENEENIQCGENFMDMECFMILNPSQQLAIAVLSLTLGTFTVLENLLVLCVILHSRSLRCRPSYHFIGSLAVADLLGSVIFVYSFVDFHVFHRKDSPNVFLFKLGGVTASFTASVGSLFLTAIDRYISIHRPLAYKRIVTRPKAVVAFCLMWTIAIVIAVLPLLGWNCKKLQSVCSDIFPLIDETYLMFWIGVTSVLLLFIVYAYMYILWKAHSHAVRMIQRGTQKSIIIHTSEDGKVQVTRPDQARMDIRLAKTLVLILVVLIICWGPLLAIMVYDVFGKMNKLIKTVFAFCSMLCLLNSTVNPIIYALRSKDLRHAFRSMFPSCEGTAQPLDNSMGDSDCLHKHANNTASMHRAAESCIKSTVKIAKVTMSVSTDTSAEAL
Procedure, shortened: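 Uses non-recombinant rat cerebellar membrane fractions as the CB1 source, with [35S]GTPγS binding. Ligand screened at 10 µM for its ability to antagonize the agonist response to 10 nM HU-210.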

[3] = molecular target: Cannabinoid receptor 2 (Homo sapiens) (UniProt P34972); assay: Agonist activity at human recombinant cannabinoid CB2 receptor expressed in CHO cells by [35S]GTPgammaS binding assay relative to HU-210; format: functional, cell-based
Procedure, shortened: (§1)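 hCB2 [35S]GTPγS binding concentration–response curves, run only for ligands giving over 50% relative activity at 10 µM. logEC50 and Emax come from nonlinear regression fitted to a sigmoidal concentration–response equation. Emax is given as percent of the 10 nM HU-210 response. Mean SEM of at least three experiments in duplicate.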

[4] = molecular target: Cannabinoid receptor 2 (Homo sapiens) (UniProt P34972); assay: Agonist activity at human recombinant cannabinoid CB2 receptor expressed in CHO cells by [35S]GTPgammaS binding assay; format: functional, cell-based; procedure, shortened: as §1
[5] = molecular target: Cannabinoid receptor 1 (Rattus norvegicus) (UniProt P20272); assay: Antagonist activity at rat cannabinoid CB1 receptor in Wistar rat cerebellar membranes by [35S]GTPgammaS binding assay; format: functional, cell membranes; settings: Cerebellum, Membrane
Procedure, shortened: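 Non-recombinant rat cerebellar membrane fractions, [35S]GTPγS binding. Compounds screened at a single concentration for their ability to antagonise the response to 10 nM HU-210 agonist.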

In the case of `O=C(NCc1ccccc1)c1cc2ccccc2c(Nc2cccc(C(F)(F)F)c2)n1`, the Activity [1] is reported as 0% and the Activity [2] is reported as “inactive”.
In the case of `FC(F)(F)c1ccc(Nc2nccc3ccccc23)cc1`, the Activity [1] is reported as 25% and the Activity [2] is reported as “inactive”.
With `FC(F)(F)c1cccc(Nc2nccc3ccccc23)c1` the Activity [1] was 102%, the Emax [3] was 124% and the pEC50 [4] was 5.8. The Activity [2] was “inactive”.
With `O=C(NCc1ccccc1)c1cnc(Nc2cccc(C(F)(F)F)c2)c2ccccc12` the Activity [1] was 21% and the Activity [2] was “inactive”.
For `c1ccc2nc(NC3CCCC3)ccc2c1`, the Activity [1] was 22% and the Activity [2] was “inactive”.
With `c1ccc2nc(N3CCCCC3)ccc2c1` the Activity [1] was 10% and the Activity [2] was “inactive”.
`CCCCCCNc1ccc2ccccc2n1` was tested, and the Activity [1] was 10% and the Activity [2] was “inactive”.
`Clc1ccccc1Nc1ccc2ccccc2n1` gave an Activity [1] of 56%, an Emax [3] of 91% and a pEC50 [4] of 5.2. For the same compound, the Activity [2] was “inactive”.
`c1ccc(Nc2ccc3ccccc3n2)cc1` was tested, and the Activity [1] was 39% and the Activity [2] was “inactive”.
With `FC(F)(F)c1cccc(Nc2ccnc3ccccc23)c1` the Activity [1] was 50%, the Emax [3] was 58% and the pEC50 [4] was 5.5. For the same compound, the Activity [2] was “inactive”.
`c1ccc(Oc2cnc3ccccc3c2)cc1` was tested, and the Activity [1] was 17% and the Activity [2] was “inactive”.
In the case of `c1ccc(Cc2ccccc2Nc2ccc3ccccc3n2)cc1`, the Activity [1] is reported as 18% and the Activity [2] is reported as “inactive”.
`FC(F)(F)c1cccc(Nc2cnc3ccccc3n2)c1` showed an Activity [1] of 52%, an Emax [3] of 69% and a pEC50 [4] of 5.4. For the same compound, the Activity [2] was “inactive”.
Work on `c1ccc(Sc2ccc3ccccc3n2)cc1` yielded an Activity [1] of 47%, an Emax [3] of 61% and a pEC50 [4] of 5.4. For the same compound, the Activity [2] was “inactive”.
For `c1ccc2nc(NCC3CCCCC3)ccc2c1`, the Activity [1] was 44% and the Activity [2] was “inactive”.
`COC(=O)c1cc2ccccc2c(Nc2cccc(C(F)(F)F)c2)n1` was tested, and the Activity [1] was 4% and the Activity [2] was “inactive”.
For `COc1ccccc1NC(=O)c1cnc(Nc2cccc(C(F)(F)F)c2)c2ccccc12`, the Activity [1] was 1% and the Activity [2] was “inactive”.
`FC(F)(F)c1ccc(Nc2ccc3ccccc3n2)cc1` was tested, and the Activity [1] was 48% and the Activity [2] was “inactive”.
In the case of `CCOC(=O)c1ccc(Nc2ccc3ccccc3n2)cc1`, the Activity [1] is reported as 3% and the Activity [2] is reported as “inactive”.
For `c1ccc(Oc2nccc3ccccc23)cc1`, the Activity [1] was 31% and the Activity [2] was “inactive”.
With `c1ccc(Nc2cnc3ccccc3n2)cc1` the Activity [1] was 30% and the Activity [2] was “inactive”.
In the case of `O=C(NC1CCCCC1)c1cc2ccccc2c(Nc2cccc(C(F)(F)F)c2)n1`, the Activity [1] is reported as 13% and the Activity [2] is reported as “inactive”.
Work on `FC(F)(F)c1cccc(Nc2ncnc3ccccc23)c1` yielded an Activity [1] of 68%, an Emax [3] of 79% and a pEC50 [4] of 5.6. The Activity [2] was “inactive”.
In the case of `c1ccc(Sc2nccc3ccccc23)cc1`, the Activity [1] is reported as 33% and the Activity [2] is reported as “inactive”.
With `COc1cccc(Nc2ccc3ccccc3n2)c1` the Activity [1] was 50%, the Emax [3] was 61% and the pEC50 [4] was 5.6. For the same compound, the Activity [2] was “inactive”.
In the case of `O=C(c1cnc(Nc2cccc(C(F)(F)F)c2)c2ccccc12)N1CCOCC1`, the Activity [1] is reported as 76%, the Emax [3] is reported as 75% and the pEC50 [4] is reported as 7.8. It also gave a logEC50 [5] of 5.
`Clc1cccc(Nc2ccc3ccccc3n2)c1` gave an Activity [1] of 58%, an Emax [3] of 70% and a pEC50 [4] of 5.6. For the same compound, the Activity [2] was “inactive”.
For `N#Cc1cccc(Nc2ccc3ccccc3n2)c1`, the Activity [1] was 25% and the Activity [2] was “inactive”.
For `CN(C)c1ccc(Nc2ccc3ccccc3n2)cc1`, the Activity [1] was 20% and the Activity [2] was “inactive”.
With `c1ccc(Nc2ccnc3ccccc23)cc1` the Activity [1] was 9% and the Activity [2] was “inactive”.
In the case of `c1ccc2nc(N3CCOCC3)ccc2c1`, the Activity [1] is reported as 7% and the Activity [2] is reported as “inactive”.
In the case of `c1ccc(Nc2ncnc3ccccc23)cc1`, the Activity [1] is reported as 10% and the Activity [2] is reported as “inactive”.
For `O=C(NCC1CCCCC1)c1cnc(Nc2cccc(C(F)(F)F)c2)c2ccccc12`, the Activity [1] was 58%, the Emax [3] was 67% and the pEC50 [4] was 5.8. The Activity [2] was “inactive”.
`O=C(NCC1CCCCC1)c1cc2ccccc2c(Nc2cccc(C(F)(F)F)c2)n1` was tested, and the Activity [1] was -2% and the Activity [2] was “inactive”.
`FC(F)(F)c1cccc(Nc2ncc3ccccc3n2)c1` gave an Activity [1] of 53%, an Emax [3] of 67% and a pEC50 [4] of 5.5. For the same compound, the Activity [2] was “inactive”.
With `Oc1ccc(Nc2ccc3ccccc3n2)cc1` the Activity [1] was 8% and the Activity [2] was “inactive”.
Work on `O=C(NC1CCCCC1)c1cnc(Nc2cccc(C(F)(F)F)c2)c2ccccc12` yielded an Activity [1] of 54%, an Emax [3] of 73% and a pEC50 [4] of 5.7. For the same compound, the Activity [2] was “inactive”.
`c1ccc(Nc2ncc3ccccc3n2)cc1` was tested, and the Activity [1] was 38% and the Activity [2] was “inactive”.
In the case of `c1ccc(Sc2cnc3ccccc3c2)cc1`, the Activity [1] is reported as 13% and the Activity [2] is reported as “inactive”.
`Clc1ccc(Nc2ccc3ccccc3n2)cc1` showed an Activity [1] of 75%, an Emax [3] of 80% and a pEC50 [4] of 5.7. For the same compound, the Activity [2] was “inactive”.
`COc1ccccc1Nc1ccc2ccccc2n1` showed an Activity [1] of 69%, an Emax [3] of 102% and a pEC50 [4] of 5.3. For the same compound, the Activity [2] was “inactive”.
For `FC(F)(F)c1cccc(Nc2ccc3ccccc3n2)c1`, the Activity [1] was 64%, the Emax [3] was 65% and the pEC50 [4] was 5.9. The Activity [2] was “inactive”.
`Brc1cccc(Nc2ccc3ccccc3n2)c1` gave an Activity [1] of 64%, an Emax [3] of 69% and a pEC50 [4] of 5.7. The Activity [2] was “inactive”.
`FC(F)(F)c1ccccc1Nc1nccc2ccccc12` was tested, and the Activity [1] was 43% and the Activity [2] was “inactive”.
In the case of `COc1cc(C(F)(F)F)ccc1Nc1ccc2ccccc2n1`, the Activity [1] is reported as 33% and the Activity [2] is reported as “inactive”.
With `c1ccc(CNc2ccc3ccccc3n2)cc1` the Activity [1] was 20% and the Activity [2] was “inactive”.
`FC(F)(F)c1ccccc1Nc1ccc2ccccc2n1` showed an Activity [1] of 63%, an Emax [3] of 103% and a pEC50 [4] of 5.2. The Activity [2] was “inactive”.
Work on `COc1ccc(Nc2ccc3ccccc3n2)cc1` yielded an Activity [1] of 49%, an Emax [3] of 51% and a pEC50 [4] of 5.7. For the same compound, the Activity [2] was “inactive”.
With `c1ccc2nc(NC3CCCCC3)ccc2c1` the Activity [1] was 57%, the Emax [3] was 88% and the pEC50 [4] was 5.2. For the same compound, the Activity [2] was “inactive”.
`OCCc1ccc(Nc2ccc3ccccc3n2)cc1` was tested, and the Activity [1] was 20% and the Activity [2] was “inactive”.
With `c1ccc(Nc2nccc3ccccc23)cc1` the Activity [1] was 7% and the Activity [2] was “inactive”.
